pIC50, pKi: −log10 of the molar value. Converted amounts (≈) assume the structure as drawn.
Assays:
[1] = target: T1, Neuropeptide Y receptor type 5 (Homo sapiens, UniProt Q15761); experiment: Antagonist activity at human NPY Y5 receptor expressed in HEK293 cells assessed as inhibition of calcium level by FLIPR assay; format: functional, cell-based
T1 sequence (Q15761 whole entry): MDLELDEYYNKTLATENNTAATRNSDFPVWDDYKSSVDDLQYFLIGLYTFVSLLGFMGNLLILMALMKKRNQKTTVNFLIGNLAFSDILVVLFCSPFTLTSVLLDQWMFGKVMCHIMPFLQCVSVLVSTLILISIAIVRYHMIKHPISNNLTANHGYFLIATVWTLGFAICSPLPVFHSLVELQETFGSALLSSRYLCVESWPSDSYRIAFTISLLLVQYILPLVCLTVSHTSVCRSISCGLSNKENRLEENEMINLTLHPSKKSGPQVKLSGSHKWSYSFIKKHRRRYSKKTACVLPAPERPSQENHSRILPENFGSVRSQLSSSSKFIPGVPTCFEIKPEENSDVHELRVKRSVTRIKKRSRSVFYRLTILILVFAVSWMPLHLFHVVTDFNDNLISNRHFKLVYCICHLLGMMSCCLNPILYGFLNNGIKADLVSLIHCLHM
Summary of the method: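 Functional antagonism measured at the human Y5 receptor stably expressed in HEK293 cells, by FLIPR calcium read-out in 384-well format. Results expressed as fpKi. At least two replicates; each determination within 0.3 log units of the mean.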

[2] = Solubility of the compound by high throughput chemiluminescent nitrogen detection method; format: physicochemical
Cytochrome P450 1A2 = target: T2, Cytochrome P450 1A2 (Homo sapiens, UniProt P05177); experiment: Inhibition of CYP1A2; format: ADME
T2 sequence (P05177 whole entry): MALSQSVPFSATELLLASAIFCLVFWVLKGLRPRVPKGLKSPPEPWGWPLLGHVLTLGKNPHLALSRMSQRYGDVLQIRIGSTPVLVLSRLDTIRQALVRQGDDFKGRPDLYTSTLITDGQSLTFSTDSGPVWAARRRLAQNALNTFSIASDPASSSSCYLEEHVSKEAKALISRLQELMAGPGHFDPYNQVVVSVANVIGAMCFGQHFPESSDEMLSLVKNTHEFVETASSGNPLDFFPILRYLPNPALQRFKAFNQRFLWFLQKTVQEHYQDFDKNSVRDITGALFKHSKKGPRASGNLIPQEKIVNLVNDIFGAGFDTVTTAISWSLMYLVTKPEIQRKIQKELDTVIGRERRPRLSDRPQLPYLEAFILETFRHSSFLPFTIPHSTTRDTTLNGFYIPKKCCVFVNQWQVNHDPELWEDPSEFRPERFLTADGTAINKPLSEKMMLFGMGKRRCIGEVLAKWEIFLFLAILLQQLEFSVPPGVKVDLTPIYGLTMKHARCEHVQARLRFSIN

Cytochrome P450 2C9 = Cytochrome P450 2C9 (Homo sapiens, UniProt P11712); experiment: Inhibition of CYP2C9; format: ADME
Cytochrome P450 2C19 = Cytochrome P450 2C19 (Homo sapiens, UniProt P33261); experiment: Inhibition of CYP2C19; format: ADME
Cytochrome P450 3A4 = Cytochrome P450 3A4 (Homo sapiens, UniProt P08684); experiment: Inhibition of CYP3A4; format: ADME
[3] = Blood clearance in rat at 0.5 mg/kg, iv and 1 mg/kg, po by cassette dosing; format: ADME, organism-based
Summary of the method: (§1)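 Rats dosed at 0.5 mg/kg iv and 1 mg/kg po.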

[4] = Oral bioavailability in rat at 1 mg/kg, po by cassette dosing; format: ADME, organism-based; details: in vivo; summary of the method: as §1
[5] = Ratio of drug level in brain to blood in rat at 0.5 mg/kg, iv after 1 hr by cassette dosing; format: ADME, organism-based; parameters: dose 0.5 mg/kg, route intravenous; details: read-out: BBR
Summary of the method: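 Rats dosed at 0.5 mg/kg iv; brain and blood levels taken 1 h after iv dosing.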

[6] = target: Voltage-gated inwardly rectifying potassium channel KCNH2 (Homo sapiens, UniProt Q12809); experiment: Inhibition of human ERG
Rattus norvegicus = experiment: Whole blood binding in rat at 0.5 mg/kg, iv and 1 mg/kg, po by equilibrium dialysis assay; format: ADME, organism-based; details: in vivo
[7] = target: T3, Neuropeptide Y receptor type 1 (Homo sapiens, UniProt P25929); experiment: Antagonist activity at human NPY Y1 receptor expressed in HEK293 cells assessed as inhibition of calcium level by FLIPR assay; format: functional, cell-based
T3 sequence (P25929 whole entry): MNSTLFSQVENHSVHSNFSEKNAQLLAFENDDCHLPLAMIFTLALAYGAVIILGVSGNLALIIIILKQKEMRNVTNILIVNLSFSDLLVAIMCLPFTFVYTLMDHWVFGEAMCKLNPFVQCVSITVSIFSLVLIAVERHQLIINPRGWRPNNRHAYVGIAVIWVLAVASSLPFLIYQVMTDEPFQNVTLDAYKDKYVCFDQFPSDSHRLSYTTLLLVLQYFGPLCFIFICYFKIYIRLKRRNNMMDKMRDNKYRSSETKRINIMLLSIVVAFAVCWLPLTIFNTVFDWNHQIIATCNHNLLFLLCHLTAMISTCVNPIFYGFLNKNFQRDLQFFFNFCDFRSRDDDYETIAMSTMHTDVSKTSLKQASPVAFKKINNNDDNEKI

[8] = target: T4, Neuropeptide Y receptor type 2 (Homo sapiens, UniProt P49146); experiment: Antagonist activity at human NPY Y2 receptor expressed in HEK293 cells assessed as inhibition of calcium level by FLIPR assay; format: functional, cell-based
T4 sequence (P49146 whole entry): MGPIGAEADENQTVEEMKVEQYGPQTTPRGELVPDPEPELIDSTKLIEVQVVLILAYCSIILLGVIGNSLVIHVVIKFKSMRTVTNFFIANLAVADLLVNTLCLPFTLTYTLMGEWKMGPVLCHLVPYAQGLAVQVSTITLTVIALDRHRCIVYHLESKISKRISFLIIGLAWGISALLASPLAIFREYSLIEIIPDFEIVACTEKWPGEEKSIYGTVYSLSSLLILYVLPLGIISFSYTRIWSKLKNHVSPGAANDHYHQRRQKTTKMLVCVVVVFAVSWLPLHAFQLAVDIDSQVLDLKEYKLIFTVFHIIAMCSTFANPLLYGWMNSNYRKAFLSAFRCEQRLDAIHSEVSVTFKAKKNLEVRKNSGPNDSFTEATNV

Cytochrome P450 2C9, sequence (P11712 whole entry): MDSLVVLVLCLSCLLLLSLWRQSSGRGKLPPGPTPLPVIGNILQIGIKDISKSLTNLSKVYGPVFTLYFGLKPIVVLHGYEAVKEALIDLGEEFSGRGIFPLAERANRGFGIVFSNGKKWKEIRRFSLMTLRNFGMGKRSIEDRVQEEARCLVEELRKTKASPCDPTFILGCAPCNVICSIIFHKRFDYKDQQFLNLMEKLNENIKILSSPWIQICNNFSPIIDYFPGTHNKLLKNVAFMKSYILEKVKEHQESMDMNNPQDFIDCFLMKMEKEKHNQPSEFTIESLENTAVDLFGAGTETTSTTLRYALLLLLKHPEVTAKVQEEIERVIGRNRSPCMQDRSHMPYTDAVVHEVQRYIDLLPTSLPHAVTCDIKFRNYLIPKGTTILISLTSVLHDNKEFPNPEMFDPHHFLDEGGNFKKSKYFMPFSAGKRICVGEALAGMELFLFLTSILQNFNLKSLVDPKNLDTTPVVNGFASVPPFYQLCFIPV
Cytochrome P450 3A4, sequence (P08684 whole entry): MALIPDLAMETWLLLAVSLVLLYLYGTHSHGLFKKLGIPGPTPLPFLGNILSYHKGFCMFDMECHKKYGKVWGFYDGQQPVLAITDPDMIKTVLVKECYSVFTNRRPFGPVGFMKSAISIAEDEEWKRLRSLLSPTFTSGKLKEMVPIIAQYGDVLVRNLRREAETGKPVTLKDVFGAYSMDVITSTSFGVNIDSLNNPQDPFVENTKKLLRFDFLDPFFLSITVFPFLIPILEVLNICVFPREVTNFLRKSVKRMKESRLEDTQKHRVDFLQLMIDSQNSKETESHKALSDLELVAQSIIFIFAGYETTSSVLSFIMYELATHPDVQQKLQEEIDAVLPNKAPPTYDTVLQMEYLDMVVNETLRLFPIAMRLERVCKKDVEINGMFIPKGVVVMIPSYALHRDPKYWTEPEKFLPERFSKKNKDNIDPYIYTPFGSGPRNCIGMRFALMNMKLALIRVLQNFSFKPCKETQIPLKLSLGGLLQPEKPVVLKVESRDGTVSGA
Cytochrome P450 2C19, sequence (P33261 whole entry): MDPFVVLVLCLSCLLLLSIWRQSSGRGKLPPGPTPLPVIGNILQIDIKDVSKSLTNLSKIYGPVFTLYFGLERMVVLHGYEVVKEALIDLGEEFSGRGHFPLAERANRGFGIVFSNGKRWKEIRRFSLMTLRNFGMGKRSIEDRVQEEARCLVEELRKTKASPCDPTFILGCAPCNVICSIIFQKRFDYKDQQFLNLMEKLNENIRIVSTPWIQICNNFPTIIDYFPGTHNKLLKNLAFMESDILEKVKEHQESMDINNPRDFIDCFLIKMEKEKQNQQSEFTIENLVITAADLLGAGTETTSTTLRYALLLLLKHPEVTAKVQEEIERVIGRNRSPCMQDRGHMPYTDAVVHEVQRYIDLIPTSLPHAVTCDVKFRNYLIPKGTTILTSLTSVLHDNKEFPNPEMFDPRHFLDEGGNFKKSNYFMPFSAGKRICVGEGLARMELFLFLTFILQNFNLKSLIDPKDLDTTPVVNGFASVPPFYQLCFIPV
Voltage-gated inwardly rectifying potassium channel KCNH2, sequence (Q12809 whole entry): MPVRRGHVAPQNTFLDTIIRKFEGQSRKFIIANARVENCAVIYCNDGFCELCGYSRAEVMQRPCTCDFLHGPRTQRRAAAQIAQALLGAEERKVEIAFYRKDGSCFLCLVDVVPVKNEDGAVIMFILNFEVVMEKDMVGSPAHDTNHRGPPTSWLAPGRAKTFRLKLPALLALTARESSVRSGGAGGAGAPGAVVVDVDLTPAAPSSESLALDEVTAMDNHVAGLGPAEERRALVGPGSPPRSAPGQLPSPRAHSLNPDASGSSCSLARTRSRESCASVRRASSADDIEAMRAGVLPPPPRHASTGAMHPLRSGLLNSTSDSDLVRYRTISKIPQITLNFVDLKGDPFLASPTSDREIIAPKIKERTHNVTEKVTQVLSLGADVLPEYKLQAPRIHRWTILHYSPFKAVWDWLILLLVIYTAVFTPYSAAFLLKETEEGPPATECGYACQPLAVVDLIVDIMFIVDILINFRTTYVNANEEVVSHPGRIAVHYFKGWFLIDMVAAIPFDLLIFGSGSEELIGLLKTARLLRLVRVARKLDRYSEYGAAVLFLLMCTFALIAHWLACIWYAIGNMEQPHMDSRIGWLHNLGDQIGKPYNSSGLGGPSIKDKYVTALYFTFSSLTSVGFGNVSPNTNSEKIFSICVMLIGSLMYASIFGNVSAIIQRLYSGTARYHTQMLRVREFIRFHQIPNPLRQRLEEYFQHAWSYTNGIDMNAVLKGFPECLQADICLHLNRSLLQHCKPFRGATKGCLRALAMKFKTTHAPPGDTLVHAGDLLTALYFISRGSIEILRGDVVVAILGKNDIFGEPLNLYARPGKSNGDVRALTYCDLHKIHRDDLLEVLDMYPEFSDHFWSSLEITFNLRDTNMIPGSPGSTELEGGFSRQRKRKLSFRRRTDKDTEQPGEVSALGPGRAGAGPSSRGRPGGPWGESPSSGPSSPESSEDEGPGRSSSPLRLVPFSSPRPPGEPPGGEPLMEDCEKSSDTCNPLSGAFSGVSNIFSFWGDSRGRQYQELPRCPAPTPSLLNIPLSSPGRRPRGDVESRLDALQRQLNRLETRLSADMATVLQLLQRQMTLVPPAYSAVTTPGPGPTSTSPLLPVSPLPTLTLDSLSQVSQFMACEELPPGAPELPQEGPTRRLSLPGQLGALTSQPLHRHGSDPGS

pKi [1]	SMILES	also measured
7.30	O=C(c1ccncc1)N1C[C@@H]2[C@H](CNc3nc(-c4ccccn4)cs3)[C@@H]2C1	–
5.60	CC(=O)N1C[C@@H]2[C@H](CNc3nc(-c4ccccn4)cs3)[C@@H]2C1	–
8.60	CC(C)C(=O)N1C[C@@H]2[C@H](CNc3nc(-c4ccccn4)cs3)[C@@H]2C1	solubility [2]: 120 µg/mL (≈ 350 µM); pIC50 (Cytochrome P450 1A2): ≤ 5.15; pIC50 (Cytochrome P450 2C9): ≤ 5.15; pIC50 (Cytochrome P450 2C19): ≤ 5.15; pIC50 (Cytochrome P450 3A4): ≤ 5.15; clearance [3]: 137 mL/min/kg; bioavailability [4]: 6%; Kp at 1 h [5]: 0.7
7.90	O=C(c1ccccc1)N1C[C@@H]2[C@@H](CNc3nc(-c4ccccn4)cs3)[C@@H]2C1	–
8.60	O=C(c1ccccc1)N1C[C@@H]2[C@H](CNc3nc(-c4ccccn4)cs3)[C@@H]2C1	–
9.00	O=C(c1cccc(F)c1)N1C[C@@H]2[C@H](CNc3nc(-c4ccccn4)cs3)[C@@H]2C1	–
8.80	O=C(c1cc(F)cc(F)c1)N1C[C@@H]2[C@H](CNc3nc(-c4ccccn4)cs3)[C@@H]2C1	–
8.30	O=C(c1cccnc1)N1C[C@@H]2[C@H](CNc3nc(-c4ccccn4)cs3)[C@@H]2C1	–
9.00	O=C(Cc1ccccc1)N1C[C@@H]2[C@@H](CNc3nc(-c4ccccn4)cs3)[C@@H]2C1	–
9.00	O=C(Cc1ccccc1)N1C[C@@H]2[C@H](CNc3nc(-c4ccccn4)cs3)[C@@H]2C1	–
9.40	CC(C(=O)N1C[C@@H]2[C@H](CNc3nc(-c4ccccn4)cs3)[C@@H]2C1)c1ccccc1 (stereo partly drawn)	–
9.10	O=C(N1C[C@@H]2[C@H](CNc3nc(-c4ccccn4)cs3)[C@@H]2C1)C1(c2ccccc2)CC1	–
8.20	O=C(CCc1ccccc1)N1C[C@@H]2[C@@H](CNc3nc(-c4ccccn4)cs3)[C@@H]2C1	–
9.20	O=C(CCc1ccccc1)N1C[C@@H]2[C@H](CNc3nc(-c4ccccn4)cs3)[C@@H]2C1	–
8.30	CC(C(=O)N1C[C@@H]2[C@H](CNc3nc(-c4ccccn4)cs3)[C@@H]2C1)C(C)c1ccccc1 (stereo partly drawn)	–
9.10	O=C([C@H]1C[C@@H]1c1ccccc1)N1C[C@@H]2[C@H](CNc3nc(-c4ccccn4)cs3)[C@@H]2C1	–
8.10	O=C(C1CCOC1)N1C[C@@H]2[C@H](CNc3nc(-c4ccccn4)cs3)[C@@H]2C1 (stereo partly drawn)	pIC50 (Cytochrome P450 1A2): < 5.00; pIC50 (Cytochrome P450 2C9): < 5.00; pIC50 (Cytochrome P450 2C19): < 5.00; pIC50 (Cytochrome P450 3A4): < 5.00; clearance [3]: 98 mL/min/kg; bioavailability [4]: 15%; pIC50 [6]: 5.70; Kp at 1 h [5]: < 0.5; Activity (Rattus norvegicus): 74%
8.30	O=C(C1CCCO1)N1C[C@@H]2[C@H](CNc3nc(-c4ccccn4)cs3)[C@@H]2C1 (stereo partly drawn)	–
7.50	O=C(C1CCOCC1)N1C[C@@H]2[C@H](CNc3nc(-c4ccccn4)cs3)[C@@H]2C1	–
8.80	c1ccc(CN2C[C@@H]3[C@H](CNc4nc(-c5ccccn5)cs4)[C@@H]3C2)cc1	–
8.40	Cc1cc(C)cc(CN2C[C@@H]3[C@H](CNc4nc(-c5ccccn5)cs4)[C@@H]3C2)c1	–
9.20	Fc1cc(F)cc(CN2C[C@@H]3[C@H](CNc4nc(-c5ccccn5)cs4)[C@@H]3C2)c1	–
8.90	CC(c1ccccc1)N1C[C@@H]2[C@H](CNc3nc(-c4ccccn4)cs3)[C@@H]2C1 (stereo partly drawn)	–
7.80	FC(F)(F)c1ccc(Nc2nc(-c3ccccn3)cs2)cc1	pIC50 (Cytochrome P450 1A2): > 7.00; bioavailability [4]: 30%; Kp at 1 h [5]: 4.2; pKi [7]: < 4.50; pKi [8]: < 4.50

SMILES	pKi [1]	also measured
c1ccc(-c2csc(NC[C@H]3[C@@H]4CNC[C@@H]43)n2)nc1	6.00	–
CC(C)CN1C[C@@H]2[C@H](CNc3nc(-c4ccccn4)cs3)[C@@H]2C1	8.40	–
